Activity calls are given as the source filed them. No cut-off for these calls is given here. Where a SMILES comes first, the peptide text is derived from it. The star is where a group is joined. Cbz = O=C(OCc1ccccc1)*; CH2F = FC*
Tests used:
[1] = molecular target: T1, Receptor-interacting serine/threonine-protein kinase 1 (Homo sapiens) (UniProt Q13546); assay: Inhibition of RIPK1 in human FADD-deficient Jurkat I 2.1 cells assessed as protection against TNFalpha-induced necroptosis by measuring remaining viable cells at 10 uM measured after 24 hrs by MTS assay relative to TNFalpha; type: cell-based
T1 sequence (whole entry): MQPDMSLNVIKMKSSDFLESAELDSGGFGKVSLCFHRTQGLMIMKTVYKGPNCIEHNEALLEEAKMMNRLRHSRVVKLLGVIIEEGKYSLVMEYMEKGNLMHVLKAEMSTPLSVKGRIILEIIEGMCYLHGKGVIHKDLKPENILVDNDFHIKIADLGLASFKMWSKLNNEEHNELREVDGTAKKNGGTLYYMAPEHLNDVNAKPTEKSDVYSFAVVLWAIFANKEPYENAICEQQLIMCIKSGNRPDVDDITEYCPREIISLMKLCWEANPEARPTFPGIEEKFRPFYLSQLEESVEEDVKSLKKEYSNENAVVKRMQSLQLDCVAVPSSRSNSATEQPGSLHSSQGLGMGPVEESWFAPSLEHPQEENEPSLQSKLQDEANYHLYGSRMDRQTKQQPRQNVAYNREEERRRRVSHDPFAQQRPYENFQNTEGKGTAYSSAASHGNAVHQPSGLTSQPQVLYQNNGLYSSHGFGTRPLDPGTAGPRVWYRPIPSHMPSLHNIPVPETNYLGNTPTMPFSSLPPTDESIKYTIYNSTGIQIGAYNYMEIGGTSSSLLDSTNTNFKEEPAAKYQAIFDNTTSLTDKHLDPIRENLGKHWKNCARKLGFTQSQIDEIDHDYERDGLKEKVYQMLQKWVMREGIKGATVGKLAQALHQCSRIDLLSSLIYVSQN
Procedure, shortened: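 FADD-deficient Jurkat cells co-treated 24 h with 10 ng/ml human recombinant TNF-α and 10 μM compound; MTS viability normalized to DMSO control (100%); protection delta = viability with TNF-α plus compound minus viability with TNF-α alone (negative if toxic); n = 3.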

[2] = Cytotoxicity against human FADD-deficient Jurkat I 2.1 cells assessed as reduction in cell viability at >10 uM measured after 24 hrs by MTS assay; type: cell-based; conditions: jurkat i 2.1, 24 h
Jurkat [3] = assay: Protection against staurosporine-induced apoptosis in human Jurkat assessed as increase in cell viability at 20 uM measured after 24 hrs by MTS assay; type: functional, cell-based
Jurkat [4] = assay: Protection against TRAIL-induced apoptosis in human Jurkat assessed as increase in cell viability at 20 uM measured after 24 hrs by MTS assay; type: functional, cell-based

CCNC(=O)CNc1nc2ccc([N+](=O)[O-])cc2[nH]1
Activity [1]: 1.9%

O=[N+]([O-])c1cccc2nc(NC3CCCCC3)[nH]c12
Activity [1]: 13%

Oc1ccc(-c2cc3cccnc3[nH]2)cc1
Activity [1]: 57.9%

CCCCNc1nc2ccc(C(=O)NCc3ccccc3)cc2[nH]1
Activity [1]: 5%

O=[N+]([O-])c1ccc2sc(Cl)nc2c1
Activity [1]: 0.1%

CCCCCCNc1nc2ccc([N+](=O)[O-])cc2[nH]1
Activity [1]: 23.6%

CCCCNc1nc2ccc(-c3cccc([N+](=O)[O-])c3)cc2[nH]1
Activity [1]: -20.6%

CCCCNc1nc2ccc(C(=O)NCCCc3ccccc3)cc2[nH]1
Activity [1]: -3.6%

CC(C)CNc1nc2ccc([N+](=O)[O-])cc2[nH]1
Activity [2]: Toxic
Activity [1]: 53.7%

O=[N+]([O-])c1ccc(Nc2nc3ccc([N+](=O)[O-])cc3[nH]2)cc1
Activity [1]: 3.6%

O=[N+]([O-])c1ccc2nc(Nc3ccc(Br)cc3)[nH]c2c1
Activity [1]: -6.1%

CCCCNc1nc2ccc(I)cc2[nH]1
Activity [1]: -16.3%

CCCNc1nc2ccc([N+](=O)[O-])cc2[nH]1
Activity [1]: 20%

CCCCNc1nc2ccc(C#N)cc2[nH]1
Activity [1]: 6.3%

O=[N+]([O-])c1ccc2nc(NCc3ccccc3)[nH]c2c1
Activity [1]: 9%

CCCCNC(=O)CNc1nc2ccc([N+](=O)[O-])cc2[nH]1
Activity [1]: 4.6%

CCCCNc1nc2ccc(-c3cccc(OC)c3)cc2[nH]1
Activity [1]: -16.8%

CCCCNc1nc2ccc(Br)cc2[nH]1
Activity [1]: 7.3%

CCCCNc1nc2ccc(-n3cnnn3)cc2[nH]1
Activity [1]: -1.32%

Clc1ccc2nc(NC3CCCCC3)[nH]c2c1
Activity [1]: 38.2%

CC(C)Nc1nc2cccc([N+](=O)[O-])c2[nH]1
Activity [1]: 1%

O=[N+]([O-])c1ccc2nc(Nc3ccc(C(F)(F)F)cc3)[nH]c2c1
Activity [1]: -30.8%

CC(C)[C@H](NC(=O)OCc1ccccc1)C(=O)N[C@@H](C)C(=O)N[C@@H](CC(=O)O)C(=O)CF (Cbz-Val-Ala-Asp-CH2F)
Activity (Jurkat [3]): inactive
Activity (Jurkat [4]): inactive

N#Cc1ccc(Nc2nc3ccc([N+](=O)[O-])cc3[nH]2)cc1
Activity [1]: -31.4%

CCOC(=O)CNc1nc2ccc([N+](=O)[O-])cc2[nH]1
Activity [1]: 15.3%

COCCNc1nc2cccc([N+](=O)[O-])c2[nH]1
Activity [1]: -2.3%

COCCNc1nc2ccc([N+](=O)[O-])cc2[nH]1
Activity [1]: 5.6%

O=[N+]([O-])c1cccc2nc(NCc3ccccc3)[nH]c12
Activity [1]: 5.1%

CCCCNc1nc2ccc(-c3cccs3)cc2[nH]1
Activity [1]: -20.5%

Cc1ccc2nc(NC3CCCCC3)[nH]c2c1
Activity [1]: 7%

CCNc1nc2ccc(-c3cccc([N+](=O)[O-])c3)cc2[nH]1
Activity [1]: -19.4%

O=C(Nc1nc2ccc([N+](=O)[O-])cc2[nH]1)c1ccccc1
Activity [1]: -21.3%

CCNc1nc2ccc([N+](=O)[O-])cc2[nH]1
Activity [1]: 6.4%

C=CCNc1nc2ccc([N+](=O)[O-])cc2[nH]1
Activity [1]: 4.7%

C#CCNc1nc2ccc([N+](=O)[O-])cc2[nH]1
Activity [1]: 3.4%

O=[N+]([O-])c1cccc2nc(Nc3ccccc3)[nH]c12
Activity [1]: 0%

CCCCNc1nc2cccc([N+](=O)[O-])c2[nH]1
Activity [1]: 1.2%

Brc1ccc2nc(NC3CCCCC3)[nH]c2c1
Activity [1]: 43.7%

CCNc1nc2ccc(Br)cc2[nH]1
Activity [1]: 10.4%

CCCCNc1nc2ccc([N+](=O)[O-])cc2s1
Activity [1]: 28%

COC(=O)c1cccc2nc(NC3CCCCC3)[nH]c12
Activity [1]: 21.7%

CCNc1nc2ccc(-c3ccccc3Cl)cc2[nH]1
Activity [1]: 4.9%

CC(C)Nc1nc2ccc([N+](=O)[O-])cc2[nH]1
Activity [1]: 16.2%

CCNc1nc2ccc(-c3cccc(OC)c3)cc2[nH]1
Activity [1]: -12.8%

O=[N+]([O-])c1ccc2nc(NC3CCCCC3)[nH]c2c1
Activity [2]: Toxic
Activity [1]: 68.1%

CN(C)c1ccc(Nc2nc3ccc([N+](=O)[O-])cc3[nH]2)cc1
Activity [1]: 14%

CCCCNc1nc2ccc(C(=O)OC)cc2[nH]1
Activity [1]: 2.9%

CCCCCCCCNc1nc2ccc([N+](=O)[O-])cc2[nH]1
Activity [1]: 6.4%

CCCCNc1nc2ccc(-c3cn(Cc4ccccc4)nn3)cc2[nH]1
Activity [1]: -10.5%

O=[N+]([O-])c1ccc2nc(Nc3ccccc3)[nH]c2c1
Activity [2]: Toxic
Activity [1]: 41.9%

C#Cc1ccc2nc(NCCCC)[nH]c2c1
Activity [1]: -21.3%

CCCCNc1nc2cccc(C(=O)OC)c2[nH]1
Activity [1]: 29.2%

CCCCNc1nc2ccc(C#C[Si](C)(C)C)cc2[nH]1
Activity [1]: -18.5%

CCCCNc1nc2ccc(C(=O)NCCc3ccccc3)cc2[nH]1
Activity [1]: 2.6%

CCCCNc1nc2cc(C(F)(F)F)cc(Br)c2[nH]1
Activity [1]: 23.7%
